Experimental data from ChEMBL document CHEMBL4725360, “Optimization of Acetazolamide-Based Scaffold as Potent Inhibitors of Vancomycin-Resistant Enterococcus” (J Med Chem, 2020).
In brackets after ≈: the same amount, converted by molar mass. Activity calls are given as the source filed them. No cut-off for these calls is given here.

How the values were obtained:
Enterococcus faecium [1] = experiment: Inhibition of carbonic anhydrase in Enterococcus faecium ATCC 700221 assessed as antibacterial activity incubated for 18 to 20 hrs in presence of 5% CO2 by CLSI protocol based broth microdilution assay; conditions: time hrs 18-20
Procedure, shortened: (§1)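 CLSI broth microdilution: inoculum about 5 × 10⁵ CFU/mL in trypticase soy broth with serial dilutions of agents. Paired plates incubated at 37 °C for 18–20 h, one set in ambient air ("normal"), the other under 5% CO₂. MIC is the lowest concentration completely inhibiting visible growth.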

Enterococcus faecium [2] = experiment: Inhibition of carbonic anhydrase in Enterococcus faecium ATCC 700221 assessed as antibacterial activity incubated for 18 to 20 hrs in presence of ambient air by CLSI protocol based broth microdilution assay; conditions: time hrs 18-20; procedure, shortened: as §1
Enterococcus faecium [3] = experiment: Antibacterial activity against Enterococcus faecium HM965 incubated for 18 to 20 hrs under aerobic condition by CLSI protocol based broth microdilution assay; format: functional; conditions: time hrs 18-20
Procedure, shortened: (§2)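 Broth microdilution per CLSI. Strains grown aerobically overnight on trypticase soy agar at 37 °C. Inoculum set to 0.5 McFarland, diluted in trypticase soy broth to about 5 × 10⁵ CFU/mL. Agents serially diluted, plates incubated aerobically at 37 °C for 18–20 h. MIC is the lowest concentration with no visible growth. Compound stocks 10 mg/mL in DMSO.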

Caco-2 = experiment: Cytotoxicity against human Caco2 cells at 128 ug/ml incubated for 2 hrs by MTS assay; format: cell-based; conditions: caco-2, 2 h, dose 128 µg/ml
Procedure, shortened: (§3)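 Caco-2 cells maintained in DMEM with 10% FBS, non-essential amino acids and penicillin-streptomycin at 37 °C, 5% CO₂. Compound exposure for 2 h in serum-free medium at several concentrations; DMSO-matched controls. Viability expressed relative to DMSO controls (mean ± SD), and CC₅₀ derived.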

Enterococcus faecium [4] = experiment: Antibacterial activity against Enterococcus faecium NR-31914 incubated for 18 to 20 hrs under aerobic condition by CLSI protocol based broth microdilution assay; format: functional; conditions: time hrs 18-20; procedure, shortened: as §2
Enterococcus faecium [5] = experiment: Antibacterial activity against Enterococcus faecium NR-31971 incubated for 18 to 20 hrs under aerobic condition by CLSI protocol based broth microdilution assay; format: functional; conditions: time hrs 18-20; procedure, shortened: as §2
Enterococcus faecium [6] = experiment: Antibacterial activity against Enterococcus faecium NR-31916 incubated for 18 to 20 hrs under aerobic condition by CLSI protocol based broth microdilution assay; format: functional; conditions: time hrs 18-20; procedure, shortened: as §2
Enterococcus faecium [7] = experiment: Antibacterial activity against Enterococcus faecium NR-28978 incubated for 18 to 20 hrs under aerobic condition by CLSI protocol based broth microdilution assay; format: functional; conditions: time hrs 18-20; procedure, shortened: as §2
Enterococcus faecium [8] = experiment: Antibacterial activity against Enterococcus faecium NR-31972 incubated for 18 to 20 hrs under aerobic condition by CLSI protocol based broth microdilution assay; format: functional; conditions: time hrs 18-20; procedure, shortened: as §2
Enterococcus faecalis [9] = experiment: Antibacterial activity against Enterococcus faecalis HM-335 incubated for 18 to 20 hrs under aerobic condition by CLSI protocol based broth microdilution assay; format: functional; conditions: time hrs 18-20; procedure, shortened: as §2
Enterococcus faecium [10] = experiment: Antibacterial activity against Enterococcus faecium NR-32052 incubated for 18 to 20 hrs under aerobic condition by CLSI protocol based broth microdilution assay; format: functional; conditions: time hrs 18-20; procedure, shortened: as §2
Enterococcus faecium [11] = experiment: Antibacterial activity against Enterococcus faecium HM968 incubated for 18 to 20 hrs under aerobic condition by CLSI protocol based broth microdilution assay; format: functional; conditions: time hrs 18-20; procedure, shortened: as §2
Enterococcus faecalis [12] = experiment: Antibacterial activity against Enterococcus faecalis HM-334 incubated for 18 to 20 hrs under aerobic condition by CLSI protocol based broth microdilution assay; format: functional; conditions: time hrs 18-20; procedure, shortened: as §2
[13] = Cytotoxicity against human Caco2 cells incubated for 2 hrs by MTS assay; format: cell-based; conditions: Caco-2 cells; procedure, shortened: as §3
Enterococcus faecium [14] = experiment: Antibacterial activity against Enterococcus faecium NR-31903 incubated for 18 to 20 hrs under aerobic condition by CLSI protocol based broth microdilution assay; format: functional; conditions: time hrs 18-20; procedure, shortened: as §2
Enterococcus faecium [15] = experiment: Antibacterial activity against Enterococcus faecium NR-32065 incubated for 18 to 20 hrs under aerobic condition by CLSI protocol based broth microdilution assay; format: functional; conditions: time hrs 18-20; procedure, shortened: as §2
Enterococcus faecalis [16] = experiment: Antibacterial activity against Enterococcus faecalis NR-31975 incubated for 18 to 20 hrs under aerobic condition by CLSI protocol based broth microdilution assay; format: functional, organism-based; conditions: time hrs 18-20; procedure, shortened: as §2
Enterococcus faecalis [17] = experiment: Antibacterial activity against Enterococcus faecalis NR-31970 incubated for 18 to 20 hrs under aerobic condition by CLSI protocol based broth microdilution assay; format: functional, organism-based; conditions: time hrs 18-20; procedure, shortened: as §2

Row | Compound | inhibition (Enterococcus faecium [1]) | inhibition (Enterococcus faecium [2]) | MIC (Enterococcus faecium [3]) [µg/mL] | Activity (Caco-2) | MIC (Enterococcus faecium [4]) [µg/mL] | MIC (Enterococcus faecium [5]) [µg/mL] | MIC (Enterococcus faecium [6]) [µg/mL] | MIC (Enterococcus faecium [7]) [µg/mL] | MIC (Enterococcus faecium [8]) [µg/mL] | MIC (Enterococcus faecalis [9]) [µg/mL] | MIC (Enterococcus faecium [10]) [µg/mL] | MIC (Enterococcus faecium [11]) [µg/mL] | MIC (Enterococcus faecalis [12]) [µg/mL] | CC50 at 2 h [13] [µg/mL] | MIC (Enterococcus faecium [14]) [µg/mL] | MIC (Enterococcus faecium [15]) [µg/mL] | Activity (Enterococcus faecalis [16]) | Activity (Enterococcus faecalis [17])
1 | CCC(=O)Nc1nnc(S(N)(=O)=O)s1 [PROPAZOLAMIDE] | inactive | Active | 1 (≈ 4.23 µM) | – | – | – | – | – | – | – | – | – | – | – | – | – | – | –
2 | NS(=O)(=O)c1nnc(NC(=O)CC2CC2)s1 | inactive | Active | 0.25 (≈ 0.953 µM) | Non-Toxic | 0.5 (≈ 1.91 µM) | 0.5 (≈ 1.91 µM) | 0.25 (≈ 0.953 µM) | 1 (≈ 3.81 µM) | 0.5 (≈ 1.91 µM) | 0.25 (≈ 0.953 µM) | 0.25 (≈ 0.953 µM) | 0.5 (≈ 1.91 µM) | 0.5 (≈ 1.91 µM) | > 128 | 0.25 (≈ 0.953 µM) | 0.25 (≈ 0.953 µM) | – | –
3 | NS(=O)(=O)c1nnc(NC(=O)C2CC2)s1 | – | – | 2 (≈ 8.06 µM) | – | – | – | – | – | – | – | – | – | – | – | – | – | Active | Active
4 | CC(=O)Nc1ncc(S(N)(=O)=O)s1 | – | – | > 64 | – | – | – | – | – | – | – | – | – | – | – | – | – | – | –
5 | NS(=O)(=O)c1nnc(NC(=O)CCC2CCCC2)s1 | inactive | Active | 0.06 (≈ 0.197 µM) | Non-Toxic | 0.06 (≈ 0.197 µM) | 0.03 (≈ 0.0986 µM) | 0.03 (≈ 0.0986 µM) | 0.125 (≈ 0.411 µM) | 0.03 (≈ 0.0986 µM) | 0.06 (≈ 0.197 µM) | 0.06 (≈ 0.197 µM) | 0.06 (≈ 0.197 µM) | 0.015 (≈ 0.0493 µM) | > 128 | 0.03 (≈ 0.0986 µM) | 0.06 (≈ 0.197 µM) | Active | Active
6 | NS(=O)(=O)c1nnc(NCc2ccccc2)s1 | – | – | > 64 | – | – | – | – | – | – | – | – | – | – | – | – | – | – | –
7 | NS(=O)(=O)c1nnc(NC(=O)CCN2CCOCC2)s1 | inactive | Active | 2 (≈ 6.22 µM) | – | – | – | – | – | – | – | – | – | – | – | – | – | – | –
